What was measured:
Heart = test: Biodistribution in Sprague-Dawley rat heart at 30 uCi, iv measured after 30 mins by gamma counting; format: ADME, organism-based; conditions: in vivo, 0.5 h
Procedure, shortened: (§1)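 Normal male Sprague-Dawley rats (n = 3) received 30 μCi of the 18F tracer iv per rat and were sacrificed at 30 min. Organs removed, weighed and gamma counted. Striatum, hippocampus, cerebellum, cortex and hypothalamus dissected and counted separately. %dose/g calculated against diluted aliquots of the injected dose; mean ± S.D. of 3 rats.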

Bone = test: Biodistribution in Sprague-Dawley rat bone at 30 uCi, iv measured after 30 mins by gamma counting; format: ADME, organism-based, Bone element; conditions: in vivo, 0.5 h; procedure, shortened: as §1
Blood = test: Biodistribution in Sprague-Dawley rat blood at 30 uCi, iv measured after 30 mins by gamma counting; format: ADME, organism-based; conditions: in vivo, 0.5 h; procedure, shortened: as §1
Nucleic Acid [1] = test: Ratio of drug uptake in striatum to cerebellum of Sprague-Dawley rat at 30 uCi, iv measured after 30 mins by gamma counting; format: ADME, organism-based; conditions: in vivo, 0.5 h
Procedure, shortened: (§2)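 Male Sprague-Dawley rats (n = 3) received 30 μCi of the 18F tracer iv and were dissected at 30 min. Brain regions gamma counted as %dose/g against injected-dose aliquots. Regional uptake expressed as a ratio to cerebellum uptake.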

Liver = test: Biodistribution in Sprague-Dawley rat liver at 30 uCi, iv measured after 30 mins by gamma counting; format: ADME, organism-based; conditions: in vivo, 0.5 h; procedure, shortened: as §1
[2] = target: T1, Sodium-dependent dopamine transporter (Homo sapiens, UniProt Q01959); test: Displacement of [125I]IPT from DAT overexpressed in LLC-PK1 cell membrane by competitive binding assay
T1 sequence (Q01959 whole entry): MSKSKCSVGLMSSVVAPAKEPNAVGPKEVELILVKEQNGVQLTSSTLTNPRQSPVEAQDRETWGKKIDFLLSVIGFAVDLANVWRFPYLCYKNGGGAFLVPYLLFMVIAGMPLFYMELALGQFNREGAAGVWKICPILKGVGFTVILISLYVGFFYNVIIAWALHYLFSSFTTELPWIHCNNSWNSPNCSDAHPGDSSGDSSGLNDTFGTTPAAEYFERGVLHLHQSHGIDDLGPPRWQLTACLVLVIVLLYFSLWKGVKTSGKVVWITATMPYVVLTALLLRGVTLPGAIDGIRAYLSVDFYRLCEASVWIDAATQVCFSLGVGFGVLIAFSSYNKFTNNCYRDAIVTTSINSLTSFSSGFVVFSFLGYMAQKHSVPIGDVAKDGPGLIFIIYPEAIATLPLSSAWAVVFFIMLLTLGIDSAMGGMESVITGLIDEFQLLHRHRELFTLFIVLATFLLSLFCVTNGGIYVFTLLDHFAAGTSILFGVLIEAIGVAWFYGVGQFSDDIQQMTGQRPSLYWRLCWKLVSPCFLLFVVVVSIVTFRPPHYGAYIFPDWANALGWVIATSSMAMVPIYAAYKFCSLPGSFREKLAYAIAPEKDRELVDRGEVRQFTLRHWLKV

Cortex = test: Biodistribution in Sprague-Dawley rat cortex at 30 uCi, iv measured after 30 mins by gamma counting; format: ADME, organism-based; conditions: in vivo, 0.5 h; procedure, shortened: as §1
Cerebellum = test: Biodistribution in Sprague-Dawley rat cerebellum at 30 uCi, iv measured after 30 mins by gamma counting; format: ADME, organism-based; conditions: in vivo, 0.5 h; procedure, shortened: as §1
Kidney = test: Biodistribution in Sprague-Dawley rat kidney at 30 uCi, iv measured after 30 mins by gamma counting; format: ADME, organism-based; conditions: in vivo, 0.5 h; procedure, shortened: as §1
Striatum = test: Biodistribution in Sprague-Dawley rat striatum at 30 uCi, iv measured after 30 mins by gamma counting; format: ADME, organism-based; conditions: in vivo, 0.5 h; procedure, shortened: as §1
[3] = 1-Octanol-sodium phosphate buffer partition coefficient, log P of the compound at pH 7.4 after 4 mins; format: physicochemical
Procedure, shortened: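 Radiolabelled compound added to 3 g 1-octanol and 3 g NaH2PO4 buffer, pH 7.4. Mixture vortexed 1 min and centrifuged 3 min. Octanol layer removed and partition repeated two more times. log P taken from the ratio of counts/mL in octanol vs buffer after the third partition.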

Hippocampus = test: Biodistribution in Sprague-Dawley rat hippocampus at 30 uCi, iv measured after 30 mins by gamma counting; format: ADME, organism-based; conditions: in vivo, 0.5 h; procedure, shortened: as §1
Lung = test: Biodistribution in Sprague-Dawley rat lung at 30 uCi, iv measured after 30 mins by gamma counting; format: ADME, organism-based; conditions: in vivo, 0.5 h; procedure, shortened: as §1
Brain = test: Biodistribution in Sprague-Dawley rat brain at 30 uCi, iv measured after 30 mins by gamma counting; format: ADME, organism-based; conditions: in vivo, 0.5 h; procedure, shortened: as §1
Muscle tissue = test: Biodistribution in Sprague-Dawley rat muscle at 30 uCi, iv measured after 30 mins by gamma counting; format: ADME, organism-based; conditions: in vivo, 0.5 h; procedure, shortened: as §1
Nucleic Acid [4] = test: Ratio of drug uptake in hippocampus to cerebellum of Sprague-Dawley rat at 30 uCi, iv measured after 30 mins by gamma counting; format: ADME, organism-based; conditions: in vivo, 0.5 h; procedure, shortened: as §2
Hypothalamus = test: Biodistribution in Sprague-Dawley rat hypothalamus at 30 uCi, iv measured after 30 mins by gamma counting; format: ADME, organism-based; conditions: in vivo, 0.5 h; procedure, shortened: as §1
[5] = target: T1, Sodium-dependent dopamine transporter; test: Binding affinity to DAT

| Structure (SMILES) | Drug uptake (Heart) [% ID/g] | Drug uptake (Bone) [% ID/g] | Drug uptake (Blood) [% ID/g] | Ratio (Nucleic Acid [1]) | Drug uptake (Liver) [% ID/g] | Ki [2] [nM] | Drug uptake (Cortex) [% ID/g] | Drug uptake (Cerebellum) [% ID/g] | Drug uptake (Kidney) [% ID/g] | Drug uptake (Striatum) [% ID/g] | logD at 4 min [3] | Drug uptake (Hippocampus) [% ID/g] | Drug uptake (Lung) [% ID/g] | Drug uptake (Brain) [% ID/g] | Drug uptake (Muscle tissue) [% ID/g] | Ratio (Nucleic Acid [4]) | Drug uptake (Hypothalamus) [% ID/g] | Kd [5] [nM] | Ki [5] [nM] |
| --- | --- | --- | --- | --- | --- | --- | --- | --- | --- | --- | --- | --- | --- | --- | --- | --- | --- | --- | --- |
| CN(CC[18F])C[C@H]1[C@@H](c2ccc(Cl)cc2)C[C@@H]2CC[C@H]1N2C | 0.8 | 0.43 | 0.1 | 1.63 | 3.01 | 3.79 | 0.91 | 0.65 | 3.65 | 1.07 | 1.52 | 0.79 | 5.93 | 0.72 | 0.27 | 1.21 | 0.82 | – | – |
| CN(CCC[18F])C[C@H]1[C@@H](c2ccc(Cl)cc2)C[C@@H]2CC[C@H]1N2C | 1.56 | 0.5 | 0.1 | 0.94 | 2.08 | 2.64 | 0.68 | 0.66 | 4.63 | 0.63 | 1.72 | 0.54 | 11.5 | 0.52 | 0.22 | 0.8 | 0.63 | – | – |
| CN(CCOCC[18F])C[C@H]1[C@@H](c2ccc(Cl)cc2)C[C@@H]2CC[C@H]1N2C | – | – | – | – | – | 4.63 | – | – | – | – | – | – | – | – | – | – | – | – | – |
| CN(C)C(=O)[C@H]1[C@@H](c2ccc(Cl)cc2)C[C@@H]2CC[C@H]1N2CC[18F] | – | – | – | – | – | 699 | – | – | – | – | -0.11 | – | – | – | – | – | – | – | – |
| CN(C)C(=O)[C@H]1[C@@H](c2ccc(Cl)cc2)C[C@@H]2CC[C@H]1N2CCC[18F] | – | – | – | – | – | 135 | – | – | – | – | -0.07 | – | – | – | – | – | – | – | – |
| CN(C)C[C@H]1[C@@H](c2ccc(Cl)cc2)C[C@@H]2CC[C@H]1N2CC[18F] | – | – | – | – | – | 18.3 | – | – | – | – | 1.88 | – | – | – | – | – | – | – | – |
| CN(C)C[C@H]1[C@@H](c2ccc(Cl)cc2)C[C@@H]2CC[C@H]1N2CCC[18F] | 0.57 | 1.04 | 0.14 | 1.1 | 0.86 | 26.9 | 0.52 | 0.44 | 2.08 | 0.49 | 1.98 | 0.44 | 5.58 | 0.39 | 0.3 | 0.99 | 0.43 | – | – |
| COC(=O)[C@H]1[C@@H](c2ccc(Cl)cc2)C[C@@H]2CC[C@H]1N2C/C=C/[125I] | – | – | – | – | – | – | – | – | – | – | – | – | – | – | – | – | – | 1.2 | – |
| Cc1ccc([C@H]2C[C@@H]3CC[C@H]([C@H]2C(=O)OCC[18F])N3C/C=C/I)cc1 | – | – | – | – | – | – | – | – | – | – | – | – | – | – | – | – | – | – | 12 |

Source: ChEMBL document CHEMBL2046339, “Synthesis and evaluation of novel tropane derivatives as potential PET imaging agents for the dopamine transporter” (Bioorg Med Chem Lett, 2012)
